The source made the active and inactive calls. The rule behind the calls is not given here.

One data set concerns the target T1, Adenosine receptor A2b (Homo sapiens, UniProt P29275).
T1 sequence (P29275 whole entry): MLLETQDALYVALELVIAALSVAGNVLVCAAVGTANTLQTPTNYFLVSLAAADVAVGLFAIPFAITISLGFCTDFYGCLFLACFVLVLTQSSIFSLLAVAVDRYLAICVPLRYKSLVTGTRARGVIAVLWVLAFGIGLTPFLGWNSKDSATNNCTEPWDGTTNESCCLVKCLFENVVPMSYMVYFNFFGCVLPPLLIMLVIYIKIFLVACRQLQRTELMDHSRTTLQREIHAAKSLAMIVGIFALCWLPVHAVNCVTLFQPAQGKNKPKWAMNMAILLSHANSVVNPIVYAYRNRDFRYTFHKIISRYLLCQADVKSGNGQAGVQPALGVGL
Description: Displacement of [3H]MRS-1754 from human recombinant adenosine A2B receptor expressed in HEK293 cells. In kind it is cell-based.

For data set [1], the target named is T2, Adenosine receptor A2a (Rattus norvegicus, UniProt P30543). The experiment in a line: Displacement of [125I]ZM241385 from adenosine A2A receptor in rat brain striatum membrane. In kind it is cell membranes.
T2 sequence (P30543 whole entry): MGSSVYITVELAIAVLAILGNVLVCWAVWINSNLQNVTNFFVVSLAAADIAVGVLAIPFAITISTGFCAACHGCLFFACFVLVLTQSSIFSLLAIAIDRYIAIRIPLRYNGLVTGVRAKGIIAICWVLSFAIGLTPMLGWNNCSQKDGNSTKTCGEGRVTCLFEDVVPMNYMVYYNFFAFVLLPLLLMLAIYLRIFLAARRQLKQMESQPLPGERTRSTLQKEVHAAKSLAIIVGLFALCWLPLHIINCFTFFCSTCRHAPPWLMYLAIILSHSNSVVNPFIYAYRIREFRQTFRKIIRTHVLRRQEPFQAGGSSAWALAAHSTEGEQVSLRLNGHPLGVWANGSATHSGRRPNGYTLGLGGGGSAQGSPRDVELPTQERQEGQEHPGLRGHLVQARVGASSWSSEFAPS
The target of the next data set is T3, Adenosine receptor A3 (Homo sapiens, UniProt P0DMS8).
T3 sequence (P0DMS8 whole entry): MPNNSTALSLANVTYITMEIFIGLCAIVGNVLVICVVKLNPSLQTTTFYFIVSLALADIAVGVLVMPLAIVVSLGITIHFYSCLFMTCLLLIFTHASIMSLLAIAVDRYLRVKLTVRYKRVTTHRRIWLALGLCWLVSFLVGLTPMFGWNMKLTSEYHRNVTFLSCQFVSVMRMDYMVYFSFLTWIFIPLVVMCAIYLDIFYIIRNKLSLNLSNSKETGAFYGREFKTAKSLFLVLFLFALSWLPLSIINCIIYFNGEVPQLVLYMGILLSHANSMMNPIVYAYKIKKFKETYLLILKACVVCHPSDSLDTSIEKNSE
The experiment in a line: Displacement of [125I]AB-MECA from human adenosine A3 receptor expressed in HEK293 cells. In kind it is cell-based.

Data set [2] concerns the target T4, Adenosine receptor A1 (Rattus norvegicus, UniProt P25099).
T4 sequence (P25099 whole entry): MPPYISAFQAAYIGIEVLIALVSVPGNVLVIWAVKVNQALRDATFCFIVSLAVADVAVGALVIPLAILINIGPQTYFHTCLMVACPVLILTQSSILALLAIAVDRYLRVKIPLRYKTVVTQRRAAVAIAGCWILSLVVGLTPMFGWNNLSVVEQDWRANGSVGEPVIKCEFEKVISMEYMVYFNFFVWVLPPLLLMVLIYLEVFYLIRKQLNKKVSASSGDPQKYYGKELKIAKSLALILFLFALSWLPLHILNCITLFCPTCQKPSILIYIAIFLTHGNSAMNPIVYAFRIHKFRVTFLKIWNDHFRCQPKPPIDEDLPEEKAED
The experiment in a line: Displacement of [3H]CPX from adenosine A1 receptor in rat brain cortical membrane. In kind it is cell membranes. Background: Loss of bound radioactivity is the signal in a displacement assay; it reports binding, not function.

The subject of data set [3] is Rattus norvegicus. Description: Anticonvulsant activity in Sprague-Dawley albino rat assessed as protection against maximal electroshock-induced seizures at 30 mg/kg, po after 0.5 hrs. Also noted: dose 30 mg/kg. In kind it is functional, organism-based. A digest of the protocol:
(§1)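 Male Sprague-Dawley albino rats (100–150 g), groups of 4. Oral suspension in 0.5% methylcellulose/water. Protection assessed by maximal electroshock or subcutaneous pentylenetetrazole; motor impairment by rotorod. Time points 0.25–4 h. Value is protected (or toxic)/tested animals.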
(In general: Protection in the maximal electroshock model is a classic sign of anticonvulsant action.)

The test system of data set [4] is Rattus norvegicus. The experiment in a line: Anticonvulsant activity in Sprague-Dawley albino rat assessed as protection against maximal electroshock-induced seizures at 30 mg/kg, po after 4 hrs. In kind it is functional, organism-based. Also on record: dose 30 mg/kg. The method in brief:
as §1

Data set [5] concerns Mus musculus. The experiment in a line: Neurotoxicity in F1 albino mouse assessed as minimal motor impairment at 300 mg/kg, ip after 0.5 hrs by rotorod test. In kind it is toxicity, organism-based. Also on record: dose 300 mg/kg, route intraperitoneal. Conditions: in vivo. A digest of the protocol:
(§2)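 Male albino F-1 mice (18–25 g), groups of 1–5 (rotorod 2–8). Compound given ip as a suspension in 0.5% methylcellulose at 30, 100 and 300 mg/kg. Seizures by maximal electroshock or subcutaneous pentylenetetrazole; neurotoxicity by rotorod. Read at 0.5 and 4 h, with some at 0.25, 1 and 2 h. Value is the minimum active dose, with protected (or toxic)/tested animals.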
On the technique in general: In the rotarod test animals must keep their balance on a rotating rod.

Data set [6] relates to Mus musculus. Description: Anticonvulsant activity in F1 albino mouse assessed as protection against subcutaneous pentylenetetrazole-induced seizures at 300 mg/kg, ip after 0.25 hrs. In kind it is functional, organism-based. Also noted: dose 300 mg/kg. The method in brief: as §2
The subject of data set [7] is Mus musculus. Description: Anticonvulsant activity in F1 albino mouse assessed as protection against maximal electroshock-induced seizures at 100 mg/kg, ip after 0.5 hrs. In kind it is functional, organism-based. Also noted: dose 100 mg/kg. The method in brief: as §2
The test system of data set [8] is Rattus norvegicus. The experiment in a line: Anticonvulsant activity in Sprague-Dawley albino rat assessed as protection against subcutaneous pentylenetetrazole-induced seizures at 50 mg/kg, po after 2 hrs. In kind it is functional, organism-based. Also noted: dose 50 mg/kg. The method in brief:
as §1

The test system of data set [9] is Rattus norvegicus. The experiment in a line: Neurotoxicity in Sprague-Dawley albino rat assessed as minimal motor impairment at 30 mg/kg, po after 0.25 hrs by rotorod test. In kind it is toxicity, organism-based. Also noted: dose 30 mg/kg, route oral. Conditions: in vivo. A digest of the protocol: as §1
Data set [10] has as its system Mus musculus. Description: Anticonvulsant activity in F1 albino mouse assessed as protection against subcutaneous pentylenetetrazole-induced seizures at 100 mg/kg, ip after 0.5 hrs. In kind it is functional, organism-based. Also noted: dose 100 mg/kg. A digest of the protocol:
as §2

The test system of data set [11] is Rattus norvegicus. Description: Anticonvulsant activity in Sprague-Dawley albino rat assessed as protection against subcutaneous pentylenetetrazole-induced seizures at 50 mg/kg, po after 0.5 hrs. In kind it is functional, organism-based. Also on record: dose 50 mg/kg. The method in brief: as §1
The test system of data set [12] is Rattus norvegicus. Description: Anticonvulsant activity in Sprague-Dawley albino rat assessed as protection against maximal electroshock-induced seizures at 30 mg/kg, po after 2 hrs. In kind it is functional, organism-based. Also on record: dose 30 mg/kg. A digest of the protocol: as §1
Data set [13] deals with Rattus norvegicus. Description: Anticonvulsant activity in Sprague-Dawley albino rat assessed as protection against subcutaneous pentylenetetrazole-induced seizures at 50 mg/kg, po after 4 hrs. In kind it is functional, organism-based. Also noted: dose 50 mg/kg. The method in brief:
as §1

Data set [14] has as its target T2, Adenosine receptor A2a. Description: Displacement of [3H]MSX-2 from adenosine A2A receptor in rat brain striatal membrane. In kind it is cell membranes.
Data set [15] deals with Rattus norvegicus. Description: Anticonvulsant activity in Sprague-Dawley albino rat assessed as protection against maximal electroshock-induced seizures at 30 mg/kg, po after 1 hr. In kind it is functional, organism-based. Also on record: dose 30 mg/kg. The method in brief:
as §1

Data set [16] relates to Mus musculus. The experiment in a line: Anticonvulsant activity in F1 albino mouse assessed as protection against subcutaneous pentylenetetrazole-induced seizures at 300 mg/kg, ip after 1 hr. In kind it is functional, organism-based. Also noted: dose 300 mg/kg. The method in brief: as §2
Data set [17] deals with Mus musculus. The experiment in a line: Neurotoxicity in F1 albino mouse assessed as minimal motor impairment at 300 mg/kg, ip after 0.25 hrs by rotorod test. In kind it is toxicity, organism-based. Also on record: dose 300 mg/kg, route intraperitoneal. Conditions: in vivo. The method in brief: as §2
Data set [18] relates to Mus musculus. Description: Neurotoxicity in F1 albino mouse assessed as minimal motor impairment at 300 mg/kg, ip after 4 hrs by rotorod test. In kind it is toxicity, organism-based. Also noted: dose 300 mg/kg, route intraperitoneal. Particulars: in vivo. A digest of the protocol: as §2
The subject of data set [19] is Mus musculus. The experiment in a line: Anticonvulsant activity in F1 albino mouse assessed as protection against maximal electroshock-induced seizures at 300 mg/kg, ip after 0.25 hrs. Also on record: dose 300 mg/kg. In kind it is functional, organism-based. A digest of the protocol:
as §2

The subject of data set [20] is Mus musculus. Description: Neurotoxicity in F1 albino mouse assessed as minimal motor impairment at 300 mg/kg, ip after 1 hr by rotorod test. In kind it is toxicity, organism-based. Also on record: dose 300 mg/kg, route intraperitoneal. Particulars: in vivo. A digest of the protocol: as §2
In data set [21] the target is T4, Adenosine receptor A1. Description: Displacement of [3H]CCPA from adenosine A1 receptor in rat brain cortical membrane. In kind it is cell membranes.
Data set [22] has as its system Rattus norvegicus. The experiment in a line: Anticonvulsant activity in Sprague-Dawley albino rat assessed as protection against subcutaneous pentylenetetrazole-induced seizures at 50 mg/kg, po after 0.25 hrs. In kind it is functional, organism-based. Also on record: dose 50 mg/kg. The method in brief:
as §1

For data set [23], the system named is Rattus norvegicus. The experiment in a line: Neurotoxicity in Sprague-Dawley albino rat assessed as minimal motor impairment at 30 mg/kg, po after 1 hr by rotorod test. Also on record: dose 30 mg/kg, route oral. Particulars: in vivo. In kind it is toxicity, organism-based. The method in brief: as §1
The species entered for data set [24] is Rattus norvegicus. The experiment in a line: Selectivity ratio of Ki for adenosine A1 receptor in rat brain cortical membrane to Ki for adenosine A2A receptor in rat brain striatal membrane. In kind it is cell membranes. A digest of the protocol: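 Ki ratios from radioligand competition binding. Rat A1 used brain cortical membranes and rat A2A used brain striatal membranes. Human A1 and A2A used membranes of CHO cells expressing the receptors. A1 radioligand [³H]CCPA; A2A radioligand [³H]MSX-2. Potent compounds were tested at 6–7 concentrations spanning 3 orders of magnitude.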

Data set [25] relates to Mus musculus. The experiment in a line: Anticonvulsant activity in F1 albino mouse assessed as protection against maximal electroshock-induced seizures at 300 mg/kg, ip after 1 hr. In kind it is functional, organism-based. Also noted: dose 300 mg/kg. A digest of the protocol:
as §2

Data set [26] relates to Rattus norvegicus. Description: Neurotoxicity in Sprague-Dawley albino rat assessed as minimal motor impairment at 30 mg/kg, po after 0.5 hrs by rotorod test. In kind it is toxicity, organism-based. Also on record: dose 30 mg/kg, route oral. Particulars: in vivo. The method in brief:
as §1

In data set [27] the test system is Rattus norvegicus. The experiment in a line: Anticonvulsant activity in Sprague-Dawley albino rat assessed as protection against subcutaneous pentylenetetrazole-induced seizures at 50 mg/kg, po after 1 hr. Also noted: dose 50 mg/kg. In kind it is functional, organism-based. A digest of the protocol:
as §1

Data set [28] has as its system Rattus norvegicus. Description: Neurotoxicity in Sprague-Dawley albino rat assessed as minimal motor impairment at 30 mg/kg, po after 4 hrs by rotorod test. In kind it is toxicity, organism-based. Also noted: dose 30 mg/kg, route oral. Particulars: in vivo. The method in brief: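 Male Sprague-Dawley albino rats (100–150 g), groups of 4, dosed orally with a suspension in 0.5% methylcellulose/water. Neurotoxicity was scored as minimal motor impairment on the rotorod at 0.25, 0.5, 1 and 4 h. Results are reported as animals showing toxicity per animals tested.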

Data set [29] deals with Mus musculus. The experiment in a line: Anticonvulsant activity in F1 albino mouse assessed as protection against subcutaneous pentylenetetrazole-induced seizures at 300 mg/kg, ip after 4 hrs. In kind it is functional, organism-based. Also noted: dose 300 mg/kg. A digest of the protocol: as §2
The test system of data set [30] is Mus musculus. Description: Anticonvulsant activity in F1 albino mouse assessed as protection against maximal electroshock-induced seizures at 300 mg/kg, ip after 4 hrs. In kind it is functional, organism-based. Also noted: dose 300 mg/kg. The method in brief:
as §2

Take `CCCn1c(=O)c2[nH]c(C3C4CC5OC(=O)C3C5C4)nc2n(CCC)c1=O` (configuration not stated): the Ki (in general, the equilibrium dissociation constant of an inhibitor or competing ligand from its target) on Adenosine receptor A2b was 1.54 µM; on Adenosine receptor A2a [1] it was 0.269 µM; on Adenosine receptor A3 it was over 10 µM; at Adenosine receptor A1 [2], 0.0003 µM.

`C[C@@H](C1CCCCC1)N1CCCn2c1nc1c2c(=O)n(C)c(=O)n1C`: the outcome in the data set on Rattus norvegicus [3], in the data set on Rattus norvegicus [4], in the data set on Mus musculus [6], with Rattus norvegicus [8], in the data set on Mus musculus [10] and in the data set with Rattus norvegicus [11] was inactive. The outcome with Rattus norvegicus [12], in the data set with Rattus norvegicus [13], in the data set on Mus musculus [16], in the data set on Mus musculus [19], with Rattus norvegicus [22] and with Mus musculus [25] was inactive. Also, the outcome with Rattus norvegicus [27], with Mus musculus [29] and in the data set with Mus musculus [30] was inactive. Moreover, the Activity result in the data set with Mus musculus [5], in the data set on Rattus norvegicus [9], in the data set with Mus musculus [17], with Mus musculus [18], with Mus musculus [20] and in the data set with Rattus norvegicus [23] was “Non-toxic” throughout. In addition, the Activity entry with Rattus norvegicus [26] and in the data set with Rattus norvegicus [28] was “Non-toxic” each time. In addition, the result in the data set with Mus musculus [7] and in the data set on Rattus norvegicus [15] was Active. For the same molecule, the values for the Ki on Adenosine receptor A2a [14] and on Adenosine receptor A1 [21] were 0.887 µM and 11.9 µM, respectively. Moreover, in the data set filed under Rattus norvegicus [24], the Ratio Ki was found to be 13.

The values are drawn from ChEMBL document CHEMBL2150901, “Synthesis and biological activity of tricyclic cycloalkylimidazo-, pyrimido- and diazepinopurinediones” (Eur J Med Chem, 2011).
